The nature of data set [1]: Drug metabolism in human hepatocytes assessed as metabolite 2 ((20S,24S)-epoxydammarane-3,12,25-triol) formation at 50 uM after 180 mins by liquid chromatography-electrospray ionization ion trap mass spectrometry. The format is ADME, cell-based, Hepatocyte. The note with it: 3 h.
Data set [2] is described as follows: Drug metabolism in human hepatocytes assessed as metabolite 6 ((24S,25)-epoxydammarane-3,12,20-triol formation at 50 uM after 180 mins by liquid chromatography-electrospray ionization ion trap mass spectrometry. It is filed as ADME, cell-based, Hepatocyte. The conditions noted are these: 3 h.
The nature of data set [3]: Drug metabolism in human hepatocytes assessed as metabolite 7-1 ((2S,3S,4S,5R,6S)-6-(2-((2S,5S)-5-((3S,5R,8R,9R,10R,12R,14R,17S)-3,12-dihydroxy-4,4,8,10,14-pentamethylhexadecahydro-1H-cyclopenta[a]phenanthren-17-yl)-5-methyltetrahydrofuran-2-yl)propan-2-yloxy)-3,4,5-trihydroxytetrahydro-2H-pyran-2-carboxylic acid) formation at 50 uM after 180 mins by liquid chromatography-electrospray ionization ion trap mass spectrometry. The format is ADME, cell-based, Hepatocyte. The conditions noted are these: 3 h.

The nature of data set [4]: Drug metabolism in human hepatocytes assessed as metabolite 6-2 ((3R,6S)-6-((3S,5R,8R,9R,10R,12R,14R,17S)-3,12-dihydroxy-4,4,8,10,14-pentamethylhexadecahydro-1H-cyclopenta[a]phenanthren-17-yl)-2-methylheptane-2,3,6-triol) formation at 50 uM after 180 mins by liquid chromatography-electrospray ionization ion trap mass spectrometry. The format is ADME, cell-based, Hepatocyte. The note with it: 3 h.

The test system of data set [5] is Liver microsome. As to the kind of experiment: Drug metabolism in mixed human liver microsomes assessed as metabolite 6 ((24S,25)-epoxydammarane-3,12,20-triol formation at 50 uM after 60 mins by liquid chromatography-electrospray ionization ion trap mass spectrometry. The format is ADME. The note with it: 1 h. In outline: (§1)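 Pooled human liver microsomes, 1.0 mg/ml protein, with substrate 50 µM in 100 mM potassium phosphate pH 7.4 (final MeOH 0.1% v/v). Preincubated 3 min at 37°C, started with NADPH 2.0 mM, run 60 min, stopped with ice-cold acetonitrile. Controls lacked NADPH or substrate; duplicates. Metabolites profiled by LC/ESI ion-trap MSn.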

Data set [6] relates to Liver microsome. As to the kind of experiment: Drug metabolism in mixed human liver microsomes assessed as metabolite 2 ((20S,24S)-epoxydammarane-3,12,25-triol) formation at 50 uM after 60 mins by liquid chromatography-electrospray ionization ion trap mass spectrometry. It is filed as ADME. The note with it: 1 h. In outline:
as §1
(Liver microsomes are a subcellular fraction often used to study metabolism.)

Data set [7] is described as follows: Drug metabolism in human hepatocytes assessed as metabolite 5 ((20S,24R)-epoxydammarane-12,25-diol-3-one) formation at 50 uM after 180 mins by liquid chromatography-electrospray ionization ion trap mass spectrometry. The format is ADME, cell-based, Hepatocyte. The note with it: 3 h.
Data set [8] in a line: Drug excretion in Sprague-Dawley rat feces assessed as metabolite 3 ((20S,24R)-epoxydammarane-3,12,25-triol) level at 100 mg/kg/day, po qd for 11 days administered via gavage by liquid chromatography-electrospray ionization ion trap mass spectrometry. The conditions noted are these: in vivo, 264 h. It is filed as ADME, organism-based. Set-up: route oral. In a few lines:
(§2)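 Rats given PPD by gavage at 100 mg/kg/day once daily for 11 days, as a 10 mg/ml solution in 0.5% carboxymethyl cellulose sodium, 0.5% polysorbate-80 and 99% saline; 20 rats housed singly in metabolic cages. Feces collected over 0–288 h and frozen at -20°C; blank feces taken before dosing.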

A short description of data set [9]: Oral bioavailability in rat at 25 mg/kg. It is filed as ADME, organism-based. The conditions noted are these: in vivo.
For data set [10], the system named is Liver microsome. As to the kind of experiment: Drug metabolism in mixed human liver microsomes assessed as glucuronide conjugate metabolite level at 50 uM after 120 mins by liquid chromatography-electrospray ionization ion trap mass spectrometry in presence of UDPGA. It is filed as ADME. The conditions noted are these: 2 h. In a few lines: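 Pooled human liver microsomes, 1.0 mg/ml protein, in 50 mM Tris-HCl pH 7.4 with 10 mM MgCl₂, 2 mM UDPGA and 25 µg/mL alamethicin. Preincubated 3 min at 37°C, started with substrate 50 µM (final MeOH 0.1%), run 120 min, stopped with ice-cold acetonitrile. Time-0 controls; duplicates. Analysed by LC/ESI ion-trap MSn.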

Data set [11] relates to Liver microsome. As to the kind of experiment: Drug metabolism in mixed human liver microsomes assessed as metabolite 3 ((20S,24R)-epoxydammarane-3,12,25-triol) formation at 50 uM after 60 mins by liquid chromatography-electrospray ionization ion trap mass spectrometry. The format is ADME. The note with it: 1 h. In outline: as §1
A short description of data set [12]: Drug excretion in Sprague-Dawley rat feces assessed as metabolite 4 ((20S,24S)-epoxydammarane-12,25-diol-3-one) level at 100 mg/kg/day, po qd for 11 days administered via gavage by liquid chromatography-electrospray ionization ion trap mass spectrometry. The format is ADME, organism-based. Set-up: route oral. The conditions noted are these: in vivo, 264 h. In a few lines:
as §2

Data set [13] can be described thus: Retention time of the compound at 100 uM measured after 60 mins by liquid chromatography-electrospray ionization ion trap mass spectrometry in presence of 10 uM 3-chloroperoxybenzoic acid. The format is physicochemical. The note with it: 1 h. In outline: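 PPD 100 µM oxidised chemically with m-CPBA 10 µM in CH₂Cl₂, stirred at room temperature for 15 and 60 min. Mixture poured into Na₂CO₃-saturated ice water and extracted three times with ether before LC/MS analysis.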

Data set [14] in a line: Drug metabolism in human hepatocytes assessed as metabolite 6-1 ((3S,6S)-6-((3S,5R,8R,9R,10R,12R,14R,17S)-3,12-dihydroxy-4,4,8,10,14-pentamethylhexadecahydro-1H-cyclopenta[a]phenanthren-17-yl)-2-methylheptane-2,3,6-triol) formation at 50 uM after 180 mins by liquid chromatography-electrospray ionization ion trap mass spectrometry. It is filed as ADME, cell-based, Hepatocyte. The note with it: 3 h.

The nature of data set [15]: Oral bioavailability in dog at 8 mg/kg. The format is ADME, organism-based, Canis lupus familiaris. The note with it: in vivo.
Data set [16] is described as follows: Drug metabolism in human hepatocytes assessed as metabolite 7-2 ((2S,3S,4S,5R,6S)-6-(2-((2R,5S)-5-((3S,5R,8R,9R,10R,12R,14R,17S)-3,12-dihydroxy-4,4,8,10,14-pentamethylhexadecahydro-1H-cyclopenta[a]phenanthren-17-yl)-5-methyltetrahydrofuran-2-yl)propan-2-yloxy)-3,4,5-trihydroxytetrahydro-2H-pyran-2-carboxylic acid) formation at 50 uM after 180 mins by liquid chromatography-electrospray ionization ion trap mass spectrometry. The format is ADME, cell-based, Hepatocyte. The note with it: 3 h.

Data set [17] has as its system Liver microsome. As to the kind of experiment: Drug metabolism in mixed human liver microsomes assessed as metabolite 5 ((20S,24R)-epoxydammarane-12,25-diol-3-one) formation at 50 uM after 60 mins by liquid chromatography-electrospray ionization ion trap mass spectrometry. The conditions noted are these: 1 h. The format is ADME. In a few lines: as §1
Data set [18] can be described thus: Drug excretion in Sprague-Dawley rat feces assessed as metabolite 5 ((20S,24R)-epoxydammarane-12,25-diol-3-one) level at 100 mg/kg/day, po qd for 11 days administered via gavage by liquid chromatography-electrospray ionization ion trap mass spectrometry. The format is ADME, organism-based. Also on record: route oral. The note with it: in vivo, 264 h. In outline: as §2

The nature of data set [19]: Drug metabolism in human hepatocytes assessed as metabolite 3 ((20S,24R)-epoxydammarane-3,12,25-triol) formation at 50 uM after 180 mins by liquid chromatography-electrospray ionization ion trap mass spectrometry. The format is ADME, cell-based, Hepatocyte. The note with it: 3 h.
A short description of data set [20]: Drug metabolism in human hepatocytes assessed as metabolite 4 ((20S,24S)-epoxydammarane-12,25-diol-3-one) formation at 50 uM after 180 mins by liquid chromatography-electrospray ionization ion trap mass spectrometry. It is filed as ADME, cell-based, Hepatocyte. The note with it: 3 h.
A short description of data set [21]: Drug excretion in Sprague-Dawley rat feces assessed as metabolite 2 ((20S,24S)-epoxydammarane-3,12,25-triol) level at 100 mg/kg/day, po qd for 11 days administered via gavage by liquid chromatography-electrospray ionization ion trap mass spectrometry. It is filed as ADME, organism-based. Set-up: route oral. The note with it: in vivo, 264 h. In outline: as §2

Data set [22] concerns Liver microsome. As to the kind of experiment: Drug metabolism in mixed human liver microsomes assessed as metabolite 4 ((20S,24S)-epoxydammarane-12,25-diol-3-one) formation at 50 uM after 60 mins by liquid chromatography-electrospray ionization ion trap mass spectrometry. The format is ADME. The note with it: 1 h. In outline:
as §1

A word on the bioavailability: it is dose-corrected exposure relative to a reference, in per cent. Read a high bioavailability as much systemic uptake.

Structures are written as SMILES.

`CC(C)=CCC[C@](C)(O)[C@H]1CC[C@]2(C)[C@@H]1[C@H](O)C[C@@H]1[C@@]3(C)CC[C@H](O)C(C)(C)[C@@H]3CC[C@]12C`: the Drug metabolism entry (in [1]; in data set [2]; in data set [3]; in data set [4]; in the data set with Liver microsome [5]; in the data set with Liver microsome [6]) was “metabolite_detected” throughout. Further, the Drug metabolism entry in data set [7] is “metabolite_detected”; with Liver microsome [10], “metabolite_not_detected”; in the data set with Liver microsome [11], “metabolite_detected”; in data set [14], “metabolite_detected”; in data set [16], “metabolite_detected”; in the data set on Liver microsome [17], “metabolite_detected”. Also, the Drug metabolism result (in data set [19]; in [20]; with Liver microsome [22]) was “metabolite_detected” each time. For the same compound, the Drug excretion entry in [8], in data set [12], in data set [18] and in data set [21] was “metabolite_detected” each time. In addition, the bioavailability in data set [9] came out at 31%; in data set [15], 9.6%. Moreover, in data set [13], the Retention_time amounted to 22.3 min.

The values above are taken from ChEMBL document CHEMBL3525992, “Identification of 20(S)-protopanaxadiol metabolites in human liver microsomes and human hepatocytes” (Drug Metab Dispos, 2011).
